The text below walks through data of publication PMC3769431 (Structure (London, England : 1993), 2013).

Series [1] deals with T1, p38α (Homo sapiens, UniProt Q16539). Briefly: Small angle X-ray scattering, resting-state complex with unphosphorylated p38α. The following applies: SAXS, GNOM. In short, it runs like this: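 Unphosphorylated p38α was mixed 1:1 with PTPSL 331–655 or STEP 214–539 for 30 min on ice, then SEC-purified in 50 mM HEPES pH 6.8, 150 mM NaCl, 5 mM DTT. Samples were 0.4–4.0 mg/ml (PTPSL) or 1.0–4.0 mg/ml (STEP), filtered, flowed through a 1 mm capillary and exposed 30 s or 180 s at a synchrotron beamline. Dmax came from the P(r) function.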

Series [2] addresses p38α (unphosphorylated) (UniProt Q16539). Briefly: ITC. For orientation: ITC needs no label: the signal is the heat of the interaction.
For series [3], the target named is p38α (unphosphorylated) (UniProt Q16539 1-360). Briefly: ITC.
In series [4] the target is T1, p38α. In words: NMR chemical shift perturbation, 2D [1H,15N] TROSY of [2H,15N]-p38α. Format: binding. Particulars: for number of p38α peaks with CSPs on complex formation / number of p38α peaks with line-widths broadened beyond detection / number of perturbed p38α peaks in fast exchange: free vs bound p38α, SEC-purified 1:1 complex, NMR buffer pH 6.8; for number of p38α peaks with CSPs on complex formation / number of p38α peaks with line-widths broadened beyond detection / number of perturbed p38α peaks in fast exchange / interaction with p38α by NMR (in words): 298 K; for interaction with p38α by NMR (in words): 2D [1H,15N] TROSY, 800 MHz, 50 mM HEPES pH 6.8, 150 mM NaCl, 5 mM dithiothreitol.

For series [5], the target named is T1, p38α. Particulars: 2011, cited from earlier work; for dephosphorylation of p38α (in words): in vitro phosphatase assays, ref Zhang et al.
Series [6] has as its target T1, p38α. In words: Isothermal titration calorimetry. Format: binding.
[7] abbreviates: ITC, 25 °C, 10 mM Tris pH 7.5, 150 mM NaCl, 0.1 mM EDTA, 0.5 mM TCEP.

T1 sequence (Q16539 whole entry): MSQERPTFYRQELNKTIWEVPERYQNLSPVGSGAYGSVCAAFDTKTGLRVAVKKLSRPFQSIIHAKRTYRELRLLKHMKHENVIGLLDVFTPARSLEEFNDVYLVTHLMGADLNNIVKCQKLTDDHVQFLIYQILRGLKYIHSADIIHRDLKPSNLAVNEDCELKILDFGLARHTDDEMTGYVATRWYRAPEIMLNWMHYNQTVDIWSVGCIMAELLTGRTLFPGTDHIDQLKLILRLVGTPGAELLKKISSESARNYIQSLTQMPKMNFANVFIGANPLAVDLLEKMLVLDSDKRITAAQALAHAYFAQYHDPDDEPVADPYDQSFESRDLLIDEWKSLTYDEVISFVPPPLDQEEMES
Sequence of p38α (unphosphorylated) (UniProt Q16539 1-360) (Q16539 whole entry): as above
Sequence of p38α (unphosphorylated) (UniProt Q16539) (Q16539 whole entry): as above

With “p38:PTPRR: 1:1 complex of unphosphorylated p38α with PTPSL 331–655”, in the series with p38α [1], the “Dmax (P(r) function calculation)” value is 105 Å and the “Rg (P(r) function calculation)” value is reported as 34.1 Å.

Broadly, the Kd is a measure of binding affinity in units of concentration. A low value points to a tighter complex. In the series with p38α (unphosphorylated) [2], STEP_(F274A/F281A) (domain or fragment) had a Kd of 1.07 µM and a dH of -101 kJ/mol.

In the series with p38α (unphosphorylated) [2], STEP_(M285A/I307A) (domain or fragment) displayed a Kd of 0.592 µM and a dH of -115 kJ/mol.

In the series with p38α (unphosphorylated) [2], PSChimera (from UniProt Q15256 332-373) returned a Kd of 0.309 µM and a dH of -114 kJ/mol.

In the series with p38α (unphosphorylated) [2], “STEP (residues 214–539) (domain or fragment)” came in with a Kd of 0.577 µM and a dH of -120 kJ/mol.

B1: PTPSL (residues 332–655) (domain or fragment, UniProt Q15256 332-655, looked up)
chain: GLQERRGSNVSLTLDMSSLGNIEPFVSIPTPREKVAMEYLQSASRILTRSQLRDVVASSHLLQSEFMEIPMNFVDPKEIDIPRHGTKNRYKTILPNPLSRVCLRPKNVTDSLSTYINANYIRGYSGKEKAFIATQGPMINTVDDFWQMVWQEDSPVIVMITKLKEKNEKCVLYWPEKRGIYGKVEVLVISVNECDNYTIRNLVLKQGSHTQHVKHYWYTSWPDHKTPDSAQPLLQLMLDVEEDRLASQGRGPVVVHCSAGIGRTGCFIATSIGCQQLKEEGVVDALSIVCQLRMDRGGMVQTSEQYEFVHHALCLYESRLSAET
For B1, in the series with p38α (unphosphorylated) [3], the Kd is 0.382 ± 0.065 µM and the dH was -126 ± 6.28 kJ/mol. In addition, in the series with p38α [4], the “number of p38α peaks with CSPs on complex formation” value came to 41 peaks, the “number of p38α peaks with line-widths broadened beyond detection” value stood at 5 peaks and the “number of perturbed p38α peaks in fast exchange” value was determined as 36 peaks. For the same molecule, in the series with p38α [5], the “dephosphorylation of p38α (in words)” value is recorded as “the most efficient p38α phosphatase of all tested”. Further, the “relative binding affinity for p38α (in words)” value in the series with p38α [6] (ITC) is on record as “the highest affinity interaction with p38α among the KIM-PTPs”. In the series with p38α [6] (setting [7]), the TΔS is -89.5 ± 5.86 kJ/mol and the ΔG was -36.8 ± 0.42 kJ/mol. The “times tighter binding to p38α than PTPSLKIM” value with p38α [6] (ITC, relative to PTPSLKIM) is given as ~ 7 times. Moreover, the “times tighter binding to p38α than HePTP” value with p38α [6] (relative to HePTP) is around 6 times.

B2: STEP_(F281A/I307A) (domain or fragment)
chain: GLQERRGSNVSLTLDMCTPGCNEEGFGYLMSPREESAREYLLSASRVLQAEELHEKALDPFLLQAEFAEIPMNFVDPKEYDIPGLVRKNRYKTALPNPHSRVCLTSPDPDDPLSSYINANYIRGYGGEEKVYIATQGPIVSTVADFWRMVWQEHTPIIVMITNIEEMNEKCTEYWPEEQVAYDGVEITVQKVIHTEDYRLRLISLKSGTEERGLKHYWFTSWPDQKTPDRAPPLLHLVREVEEAAQQEGPHCAPIIVHCSAGIGRTGCFIATSICCQQLRQEGVVDILKTTCQLRQDRGGMIQTCEQYQFVHHVMSLYEKQLSHQS
In the series with p38α (unphosphorylated) [3], B2 had a Kd of 1.06 ± 0.036 µM and a dH of -144 ± 4.6 kJ/mol.

B3: PTPSLCAT: PTPSLCAT (residues 361–655), catalytic domain (protein)
chain: TPREKVAMEYLQSASRILTRSQLRDVVASSHLLQSEFMEIPMNFVDPKEIDIPRHGTKNRYKTILPNPLSRVCLRPKNVTDSLSTYINANYIRGYSGKEKAFIATQGPMINTVDDFWQMVWQEDSPVIVMITKLKEKNEKCVLYWPEKRGIYGKVEVLVISVNECDNYTIRNLVLKQGSHTQHVKHYWYTSWPDHKTPDSAQPLLQLMLDVEEDRLASQGRGPVVVHCSAGIGRTGCFIATSIGCQQLKEEGVVDALSIVCQLRMDRGGMVQTSEQYEFVHHALCLYESRLSAET
Take B3: the “interaction with p38α by NMR (in words)” value with p38α [4] is “no interactions between p38α and isolated PTPSLCAT were detected”.

B4: STEP: STEP (residues 214–539) (protein, UniProt P54829 214-539, looked up, fragment)
chain: TPVFDCVMDIKPEADPTSLTVKSMGLQERRGSNVSLTLDMCTPGCNEEGFGYLMSPREESAREYLLSASRVLQAEELHEKALDPFLLQAEFFEIPMNFVDPKEYDIPGLVRKNRYKTILPNPHSRVCLTSPDPDDPLSSYINANYIRGYGGEEKVYIATQGPIVSTVADFWRMVWQEHTPIIVMITNIEEMNEKCTEYWPEEQVAYDGVEITVQKVIHTEDYRLRLISLKSGTEERGLKHYWFTSWPDQKTPDRAPPLLHLVREVEEAAQQEGPHCAPIIVHCSAGIGRTGCFIATSICCQQLRQEGVVDILKTTCQLRQDRGGMI
In the case of B4, the “additional or larger CSPs (residues) than with the corresponding KIM peptide” value in the series with p38α [4] (comparison with p38α:STEPKIM or p38α:PTPSLKIM spectra) is “three”. For the same molecule, in the series with p38α [4], the “number of p38α peaks with CSPs on complex formation” value was found to be 58 peaks, the “number of p38α peaks with line-widths broadened beyond detection” value is 18 peaks and the “number of perturbed p38α peaks in fast exchange” value was determined as 40 peaks. Further, the “kcat for dephosphorylation of p38α, fold lower than for PTPSL or HePTP” value with p38α [5] (compared with PTPSL or HePTP, ref Balasu et al., 2009, Zhang et al.) is ~ 20 fold. In the series with p38α [5], the “dephosphorylation of p38α (in words)” value was “significantly less efficient than PTPSL and HePTP at dephosphorylating p38α”. Also, in the series with p38α [6] (setting [7]), the dissociation constant (Kd) was determined as 0.577 ± 0.071 µM, the TΔS is -84.9 ± 8.37 kJ/mol, the ΔG was -35.6 ± 0.42 kJ/mol and the ΔH is -120 ± 8.37 kJ/mol. Besides, in the series with p38α [6] (ITC, relative to STEPKIM), the “times tighter binding to p38α than STEPKIM” value is given as ~ 6 times.

B5: HePTP: KIM-PTP HePTP (PTPN7, LC-PTP) (protein, UniProt P35236 1-360, looked up)
Tyrosine-protein phosphatase …: MVQAHGGRSRAQPLTLSLGAAMTQPPPEKTPAKKHVRLQERRGSNVALMLDVRSLGAVEPICSVNTPREVTLHFLRTAGHPLTRWALQRQPPSPKQLEEEFLKIPSNFVSPEDLDIPGHASKDRYKTILPNPQSRVCLGRAQSQEDGDYINANYIRGYDGKEKVYIATQGPMPNTVSDFWEMVWQEEVSLIVMLTQLREGKEKCVHYWPTEEETYGPFQIRIQDMKECPEYTVRQLTIQYQEERRSVKHILFSAWPDHQTPESAGPLLRLVAEVEESPETAAHPGPIVVHCSAGIGRTGCFIATRIGCQQLKARGEVDILGIVCQLRLDRGGMIQTAEQYQFLHHTLALYAGQLPEEPSP
With B5, the “dephosphorylation of p38α (in words)” value with p38α [5] is “can both readily dephosphorylate p38α”.

B6: STEPCAT: STEPCAT (residues 244–539), catalytic domain (protein, UniProt P54829 244-539, looked up, fragment)
chain: GSNVSLTLDMCTPGCNEEGFGYLMSPREESAREYLLSASRVLQAEELHEKALDPFLLQAEFFEIPMNFVDPKEYDIPGLVRKNRYKTILPNPHSRVCLTSPDPDDPLSSYINANYIRGYGGEEKVYIATQGPIVSTVADFWRMVWQEHTPIIVMITNIEEMNEKCTEYWPEEQVAYDGVEITVQKVIHTEDYRLRLISLKSGTEERGLKHYWFTSWPDQKTPDRAPPLLHLVREVEEAAQQEGPHCAPIIVHCSAGIGRTGCFIATSICCQQLRQEGVVDILKTTCQLRQDRGGMI
modifications: catalytic domain
For the molecule B6, the “interaction with p38α by NMR (in words)” value with p38α [4] was “non-specific interactions throughout the p38α surface”.

B7: PTPSL_(KIMKIS) (residues 332–373) (peptide, UniProt Q15256 332-373, looked up)
chain: GLQERRGSNVSLTLDMSSLGNIEPFVSIPTPREKVAMEYLQS
As for B7, in the series with p38α (unphosphorylated) [3], the equilibrium dissociation constant (Kd) is 1.53 ± 0.023 µM and the dH is -162 ± 25.5 kJ/mol.
